# ABCB6 inh MLPCN: ABCB6 transporter inhibitors, primary screen, K562-ABCB6 cells, flow cytometry, MLPCN library. ATP-binding cassette sub-family B member 6 (Homo sapiens), Q9NP58. K562-ABCB6 porphyrin accumulation, 1 h; stronger effect = lower value. fluorescence ratio to DMSO, % at 10 µM. 360,000 compounds, 0.19% hits. AID 602162, 2011;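 active means fluorescence ratio to DMSO below 75%, the collection mean minus 3 SD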;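 further: signal is porphyrin accumulated inside mitochondria; 100% equals median channel fluorescence of DMSO control wells; lower ratio means ABCB6 inhibition with less porphyrin fluorescence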
# DAGLB inhibitor: DAGLB lipase inhibitors, primary screen, biochemical, fluorescence, HTS; HEK293T DAGLB membrane lysate, EnzChek fluorogenic substrate; inhibition, % at 5.17 µM; Diacylglycerol lipase-beta (Homo sapiens), Q8NCG7; 340,000 compounds, 0.059% hits; in the data active means inhibition above about 34%;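 further: 0% = enzyme with vehicle and 100% = wells lacking enzyme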
# Granule exo inh: LAMP-1 surface exposure blockers, TALL-104 cells – cell-based, flow cytometry, MLPCN library, primary screen; TALL-104 LAMP-1 surface exposure; cells stimulated with thapsigargin and PMA; inhibition, % at 10 µM; 360,000 compounds, 0.66% hits;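 active means inhibition above about 55%, limit read from the data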
# MT1-MMP act inh: blockers of MT1-MMP proenzyme processing, primary screen, HT1080 RFP-PRO-GFP cells, GFP/RFP fluorescence | GFP/RFP ratio change, % at 20 µM | AID 651647, 2012 | 360,000 compounds, 0.061% hits | Matrix metalloproteinase-14 (Homo sapiens), P50281 | GFP/RFP ratio fluorescence, overnight; percent of plate control window, DMSO zero;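 active means GFP/RFP ratio change of at least 30% with cell ATP level not reduced by more than half and red fluorescence within 50% of control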
#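 Read-out: GFP/RFP fluorescence ratio; Test system: RFP-PRO-GFP reporter HT1080 cells; Compound dosing: single-point 20 µM compound, 1% DMSO; Times: overnight compound exposure at 37 °C.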
# VLA-4 inh: inhibition in human VLA-4 binding assay, primary screen, VLA-4 allosteric modulator project, MLPCN library, flow cytometry, VLA-4 expressing cells; Integrin alpha-4 (Homo sapiens), P13612; 330,000 compounds, 0.2% hits; inhibition, % (about 7 µM as worked out from the volumes in the protocol); ligand binding flow cytometry; in the data active means inhibition above about 50%
# Target sequence (P13612 whole entry, looked up): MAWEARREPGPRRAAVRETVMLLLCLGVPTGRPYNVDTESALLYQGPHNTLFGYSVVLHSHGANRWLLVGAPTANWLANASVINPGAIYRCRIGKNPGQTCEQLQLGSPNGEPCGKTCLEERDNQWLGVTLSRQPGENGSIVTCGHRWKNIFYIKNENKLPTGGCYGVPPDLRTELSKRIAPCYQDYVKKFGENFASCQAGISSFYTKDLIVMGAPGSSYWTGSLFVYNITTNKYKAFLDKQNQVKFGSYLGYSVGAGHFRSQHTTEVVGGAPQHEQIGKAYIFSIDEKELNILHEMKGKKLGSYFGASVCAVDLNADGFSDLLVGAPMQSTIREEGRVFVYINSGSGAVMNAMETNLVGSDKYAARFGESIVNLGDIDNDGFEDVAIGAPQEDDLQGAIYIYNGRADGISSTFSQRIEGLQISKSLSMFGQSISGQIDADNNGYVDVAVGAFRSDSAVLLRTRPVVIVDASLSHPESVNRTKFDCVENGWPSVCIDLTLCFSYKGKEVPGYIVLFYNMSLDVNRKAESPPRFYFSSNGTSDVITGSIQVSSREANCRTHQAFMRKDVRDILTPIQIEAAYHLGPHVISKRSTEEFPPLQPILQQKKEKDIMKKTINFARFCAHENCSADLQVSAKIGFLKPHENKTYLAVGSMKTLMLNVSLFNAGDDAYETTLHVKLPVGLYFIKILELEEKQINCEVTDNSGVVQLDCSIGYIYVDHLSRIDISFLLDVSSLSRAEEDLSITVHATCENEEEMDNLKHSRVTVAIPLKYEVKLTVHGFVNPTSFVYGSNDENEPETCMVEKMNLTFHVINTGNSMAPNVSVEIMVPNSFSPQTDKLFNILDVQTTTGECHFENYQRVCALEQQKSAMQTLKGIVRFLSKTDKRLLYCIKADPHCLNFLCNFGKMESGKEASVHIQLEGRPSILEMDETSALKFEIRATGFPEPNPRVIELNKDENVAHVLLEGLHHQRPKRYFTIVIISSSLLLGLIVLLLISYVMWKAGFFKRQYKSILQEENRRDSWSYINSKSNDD
# FGF22 binding: binders of human FGF22 protein, primary screen, FGF22 synaptogenesis inhibitor project, biophysical, thermal shift, single point; recombinant FGF22 thermal shift, SYPRO orange fluorescence; percent of sucrose octasulfate shift, DMSO zero; activity (Tm shift, normalised), % at 9.99 µM; 340,000 compounds, 1.5% hits;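 active means mean Tm shift, scaled 0 neutral to 100 positive control, at about 1.3% or above, every replicate too, limit read from the data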
# VLA-4 mod pick: retest of VLA-4 allosteric modulators, confirmation, cell-based, cherry-picked plates, U937, HUTS-21 LIBS antibody | 1,300 compounds, 2% hits | inhibition, % at 6.7 µM | shares compounds with VLA-4 inh | U937 cells, HUTS-21 LIBS mAb binding, flow cytometry; LDV ligand present at threefold Kd; in the data active means inhibition above about 40%;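 further: 0% = ligand without compound and 100% = no ligand background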
# Starred values were filed as active, the others as inactive; ? = inconclusive; . = no result shown. Sampled rows, rich in hits. Any-hit rate of the full collection: about 2%.
SMILES,ABCB6 inh MLPCN,DAGLB inhibitor,Granule exo inh,MT1-MMP act inh,VLA-4 inh,FGF22 binding,VLA-4 mod pick
CN(C)c1nc(SCC(=O)Nc2ccccc2)nc(N2CCOCC2)n1,95.0,-0.5,1.2,-1.4,11.8,0.0,.
C[C@H](CO)N1C[C@H](C)[C@H](CN(C)C(=O)c2ccccc2F)Oc2cc(-c3ccc(F)cc3)ccc2S1(=O)=O,.,.,.,.,.,0.0,.
Cc1cccc(OCCC(=O)Nc2ccc(N3CCOCC3)cc2N2CCOCC2)c1,93.0,-0.7,11.5,0.7,50.5*,-0.4,2.7
COc1ccc(CCNC(=O)Cn2c(=O)oc3ccccc32)cc1OC,98.0,-2.5,?,6.1,-0.1,.,-12.3
C[C@H]1CN([C@@H](C)CO)C(=O)c2cc(NC(=O)c3ccncc3)ccc2O[C@@H]1CN(C)S(=O)(=O)c1ccc(Cl)cc1,.,.,.,.,.,-0.1,.
NC(=O)NS(=O)(=O)Oc1ccccc1,94.0,-0.6,37.5,-4.5,50.4*,0.0,-14.7
CCOCCn1c(=NC(=O)/C=C/c2ccccc2Cl)sc2cc(NC(C)=O)ccc21,101.0,-3.1,-2.0,2.6,43.4,.,-9.3
O=C(CSc1nnc(Cc2cc(=O)[nH]c(=O)[nH]2)n1-c1ccc(F)cc1)N1CCCCC1,102.0,3.2,-3.2,-6.4,18.0,-0.1,2.4
C[C@@H]1CN([C@H](C)CO)C(=O)c2cccc(NC(=O)c3ccc(-c4nccs4)cc3)c2O[C@@H]1CN(C)Cc1ccncc1,.,.,.,.,.,0.0,.
CCC(=O)N(C)C[C@@H]1Oc2cc(C#CCN(C)C)ccc2S(=O)(=O)N([C@@H](C)CO)C[C@H]1C,.,.,.,.,.,0.0,.
COC(=O)c1c(C)[nH]c(C(=O)C(C)OC(=O)C2CC2C)c1C (stereo not given),95.0,0.8,-1.4,10.7,-14.9,0.1,-6.8
Cc1noc(C)c1S(=O)(=O)Nc1cccc2c1O[C@@H](CN(C)CC1CCCCC1)[C@@H](C)CN([C@@H](C)CO)C2=O,.,.,.,.,.,-0.2,.
CCCCn1cc(C(C)(C)C)c(C#N)c1NC(C)=O,103.0,-0.6,-0.7,3.5,50.4*,0.0,0.0
Cc1cc(C(=O)Nc2cccc3c2O[C@@H](CN(C)Cc2ccccc2)[C@H](C)CN([C@@H](C)CO)C3=O)n(C)n1,.,.,.,.,.,-0.5,.
COc1ccc(S(=O)(=O)Nc2ccc3c(c2)C(=O)N([C@H](C)CO)C[C@@H](C)[C@H](CN(C)C)O3)cc1,.,.,.,.,.,0.1,.
Cc1ccc(NS(=O)(=O)c2cc(C(=O)N3CCCC3)ccc2C)cc1C,97.0,0.5,-0.7,3.4,5.8,0.1,.
O=C(C[C@H]1C[C@H]2c3cc(NC(=O)c4ccc5c(c4)OCO5)ccc3O[C@H]2[C@H](CO)O1)NCCc1ccccc1,.,.,.,.,.,-0.1,.
CCc1ccc(OCc2nnc(SCC(=O)Nc3cccc(C(=O)N4CCOCC4)c3)o2)cc1,95.0,-2.3,0.6,1.0,42.9,0.2,4.5
C[C@@H]1CN([C@H](C)CO)C(=O)c2cc(C#Cc3ccncc3)cnc2O[C@@H]1CN(C)C(=O)CN(C)C,.,.,.,.,.,0.2,.
c1ccc(CCC2CCCCN2Cc2nc(C3CC3)no2)cc1 (stereo not given),108.0,-7.9,-1.4,-0.7,44.5,0.1,-15.1
COc1ccc(-c2c(C(F)(F)F)oc3c(CN4CCN(C)CC4)c(O)ccc3c2=O)cc1,113.0,-0.7,1.1,4.2,92.5*,.,2.1
Clc1nssc1=Nc1ccccc1,98.0,-1.3,-0.8,1.3,.,.,.
C[C@H](CO)N1C[C@H](C)[C@@H](CN(C)Cc2ccc(C(F)(F)F)cc2)Oc2ccc(NC(=O)CCC(F)(F)F)cc2CC1=O,.,.,.,.,.,-0.5,.
Cc1c(O)ccc(NS(=O)(=O)c2ccccc2)c1C,101.0,-0.2,-0.3,-3.1,15.1,41.3,-2.1
COc1cc(NC(=O)c2ccccc2)c(OC)cc1NC(C)=O,96.0,-0.3,0.4,0.9,-1.2,.,.
SMILES,ABCB6 inh MLPCN,DAGLB inhibitor,Granule exo inh,MT1-MMP act inh,VLA-4 inh,FGF22 binding,VLA-4 mod pick
Cc1ccc(C(=O)OCC(=O)NC2CCS(=O)(=O)C2)c(C)c1 (stereo not given),87.0,-3.4,-2.0,-2.6,15.1,-0.4,.
O=C(Nc1ccccn1)C1CCN(C(=O)c2ccc(F)cc2)CC1,92.0,-4.2,4.0,9.0,26.0,0.2,4.0
Cn1cc(CC(=O)NCc2ccc(F)cc2)c2ccccc21,97.0,0.7,3.0,0.1,5.0,-0.5,.
C[C@@H]1CN([C@@H](C)CO)S(=O)(=O)c2ccc(-c3ccccc3)cc2O[C@H]1CN(C)Cc1cccnc1,.,.,.,.,.,-0.2,.
CCCc1ccc(OCc2ccc(C(=O)NCc3cccnc3)o2)c(OC)c1,100.0,-1.4,-4.9,-4.7,55.8*,0.0,8.4
O=C(NCC1CC1)[C@@H]1[C@@H](CO)[C@@H]2Cn3c(ccc(-c4cccnc4)c3=O)[C@H]1N2C(=O)C1CC1,.,.,.,.,.,-0.1,.
CCOC(=O)c1c(NC(=O)C2c3ccccc3Oc3ccccc32)sc(C(C)=O)c1C,99.0,-5.2,2.1,-8.0,-8.8,0.2,0.0
O=C(CSc1nnc(-c2ccc(F)cc2)o1)Nc1ccc(S(=O)(=O)N2CCCC2)cc1,99.0,-1.1,12.0,3.7,0.2,.,.
O=C(CN1CCN(c2nc(-c3ccccc3)cs2)CC1)NNC(=O)c1ccc(Br)cc1,100.0,-0.8,-2.0,12.4,1.0,.,.
O=C(c1ccc(CN2CCc3ccccc3C2)cc1)N1CCN(c2ccccc2)CC1,96.0,-2.1,-1.2,2.2,46.5,.,-6.9
Cc1ccc(-c2nn3c(C)nnc3c3ccccc23)cc1S(=O)(=O)NCCN1CCOCC1,106.0,-0.4,9.0,9.4,0.0,.,-10.4
O=C(/C=C/c1ccccc1)C1=C(O)C(=O)N(CCO)C1c1ccccc1[N+](=O)[O-] (stereo not given),99.0,2.2,-0.6,-4.3,51.3*,0.0,6.5
COCC(=O)Nc1ccc2c(c1)OC[C@@H](C)N(CC1CC1)C[C@H](C)[C@H](OC)CN(C)C2=O,.,.,.,.,.,0.0,.
Cc1nn(C)c(C)c1CNC(=O)Nc1ccc2c(c1)OCO2,95.0,2.0,-0.2,-4.1,124.7*,-0.2,2.4
C[C@H]1CCCCO[C@H](CN(C)C(=O)CCC(F)(F)F)[C@@H](C)CN([C@@H](C)CO)C(=O)c2cc(NC(=O)C3CCCCC3)ccc2O1,.,.,.,.,.,-0.5,.
CCOC(=O)CSc1nc(C)[nH]c1[N+](=O)[O-],111.0,0.9,1.6,5.2,41.4,-0.1,-0.4
